Data set [1] in a line: folding enthalpy; higher = less favourable; fluorescence melt of hairpins on a sequencing array, two-state fit. The settings on record: sodium 0.088 M. The gist of the method:
(§1)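 Folding enthalpy and melting temperature come from bootstrapped two-state fits to Cy3 fluorescence of library hairpins carrying annealed Cy3 and quencher oligos on a sequenced MiSeq flow cell. Imaging was done in 50 mM Na-HEPES pH 8.0, 25 mM NaCl, stepping by 2.5 °C up to 60 °C, and signals were normalised to pre-quench Cy3 and to control constructs. Results of four replicates were combined by inverse variance, and fitted temperatures were raised by 9.35 °C to match UV melts.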

A short description of data set [2]: melting temperature; fluorescence melt of hairpins on a sequencing array, two-state fit, raised by 9.35 °C to match UV melts. The settings on record: sodium 0.088 M. The gist of the method:
as §1

For 37 sequences, folding enthalpy and Tm results are on record in the array DNA melting data of Ke et al. (doi:10.1101/2024.01.08.574731).

With GTCTGGGGAAACCCAGAC (((((((....))))))), in data set [1], the folding enthalpy was -37.6 kcal/mol. Further, the Tm in data set [2] was 68.5 °C.
The matching figures for GTCTGGGGAAACCCGGAC (((.(((....))).))): -39.6 kcal/mol and 55.5 °C.
The like results for GTCTGGGGAAACTCAGGC (.(((.(....).))).) were, in that order, -23.3 kcal/mol and 35.8 °C.
The matching figures for GTCTGGGGAAACTCGGAC (((.(.(....).).))): -28.8 kcal/mol and 37.1 °C.
GTCTGTGCGAAAGCAGAC (((..(((....)))))): in data set [1], the folding enthalpy is -19.5 kcal/mol. In data set [2], the Tm turned out to be 46.4 °C.
The like results for GTCTGTGGAAACATAGAC ((((.((....)).)))) were, in that order, -31.2 kcal/mol and 44.5 °C.
For the sequence GTCTGTGGAAACATGGAC (((..((....))..))), the folding enthalpy in data set [1] is -26.8 kcal/mol. In addition, the Tm in data set [2] was found to be 37.3 °C.
The like results for GTCTGTGGAAACGCAGAC (((((.(....).))))) were, in that order, -48 kcal/mol and 53.8 °C.
The matching figures for GTCTGTGGAAACGTAGAC ((((..(....)..)))): -23.6 kcal/mol and 37.2 °C.
The like results for GTCTTAGGAAACTAAGAC (((((((....))))))) were, in that order, -38.4 kcal/mol and 53.7 °C.
For the sequence GTCTTCCCGAAAGGGGAC (((..(((....)))))), the folding enthalpy in data set [1] was -12.5 kcal/mol. In data set [2], the Tm is 35.9 °C.
The matching figures for GTCTTCCGAAAGGAGAC (((.(((....)))))): -23.4 kcal/mol and 47.6 °C.
The matching figures for GTCTTCGAAAGAAATGAC ((((((....)))..))): -9.91 kcal/mol and 25.1 °C.
The matching figures for GTCTTCGAAAGAACGGAC ((((((....)))..))): -14.6 kcal/mol and 30.4 °C.
Take GTCTTCGAAAGAATAGAC ((((((....)))..))): the folding enthalpy in data set [1] is -19.5 kcal/mol. The Tm in data set [2] was 30.7 °C.
The matching figures for GTCTTCGAAAGAATGAC ((((((....))).))): -25 kcal/mol and 37.9 °C.
GTCTTCGGAAACAAAGAC (((((.(....).))))): the folding enthalpy in data set [1] is -29.7 kcal/mol. Moreover, in data set [2], the Tm came out at 32.3 °C.
The like results for GTCTTCGGAAACGAAGAC (((((((....))))))) were, in that order, -30.5 kcal/mol and 64.8 °C.
The matching figures for GTCTTCGGAAACGGAGAC ((((.((....)).)))): -39.1 kcal/mol and 50.4 °C.
The matching figures for GTCTTGAAAAAGAC (((((....))))): -21.7 kcal/mol and 44.1 °C.
Consider GTCTTGCCGAAAGGCGAC (((..(((....)))))), for which the folding enthalpy in data set [1] is -10.7 kcal/mol. For the same sequence, the Tm in data set [2] came to 38.3 °C.
GTCTTGCGAAAGCACGAC (((.(((....))).))): the folding enthalpy in data set [1] was -41.5 kcal/mol. In data set [2], the Tm was determined as 52.1 °C.
The matching figures for GTCTTGCGAAAGCAGGAC (((.(((....))).))): -27.4 kcal/mol and 58 °C.
Regarding GTCTTGTCGAAAGACGAC (((..(((....)))))), the folding enthalpy in data set [1] is -18.1 kcal/mol. In addition, in data set [2], the Tm was found to be 50.4 °C.
On to GTCTTTCGAAAGAAGAC (((.(((....)))))), for which, in data set [1], the folding enthalpy was -25.1 kcal/mol. Also, in data set [2], the Tm turned out to be 38.5 °C.
The like results for GTGAAAGGAAACTTCCAC (((.(((....))).))) were, in that order, -16.3 kcal/mol and 27.8 °C.
The like results for GTGAAAGGAAACTTTCGC (.(((((....))))).) were, in that order, -27.3 kcal/mol and 45.2 °C.
As for GTGAACACGAAAGTGCAC (((..(((....)))))), the folding enthalpy in data set [1] is -14.1 kcal/mol. Also, in data set [2], the Tm turned out to be 41.2 °C.
On to GTGAACGAAAGTTAACAC ((((((....)))..))), for which, in data set [1], the folding enthalpy was -19.5 kcal/mol. Further, in data set [2], the Tm came out at 35.5 °C.
For GTGAACGAAAGTTGCAC ((((((....))).))), the folding enthalpy in data set [1] is -19.8 kcal/mol. Moreover, the Tm in data set [2] was 37.3 °C.
Regarding GTGAACGAAAGTTGTCAC ((((((....)))..))), in data set [1], the folding enthalpy is -21.8 kcal/mol. In addition, the Tm in data set [2] turned out to be 27.9 °C.
The matching figures for GTGAACGAAAGTTTGCAC ((((((....)))..))): -15.4 kcal/mol and 32 °C.
The like results for GTGAACGGAAACGTTCAC (((((((....))))))) were, in that order, -30 kcal/mol and 67.8 °C.
For GTGAAGCCGAAAGGCCAC (((..(((....)))))), the folding enthalpy in data set [1] was -15.6 kcal/mol. Further, the Tm in data set [2] was found to be 47.8 °C.
For the sequence GTGAATCCGAAAGGACAC (((..(((....)))))), the folding enthalpy in data set [1] was -20.1 kcal/mol. Also, the Tm in data set [2] is 32.8 °C.
In the case of GTGAATCGAAAGATCAC (((.(((....)))))), the folding enthalpy in data set [1] is -26.3 kcal/mol. The Tm in data set [2] was 45.3 °C.
Take GTGAATGGAAACATTTAC ((.((((....)))).)): the folding enthalpy in data set [1] is -32.9 kcal/mol. In addition, in data set [2], the Tm turned out to be 36.5 °C.
